Compound activity as filed in PubChem.
ANO1 activ: activates or potentiates the mouse TMEM16A chloride channel | B-score at 10 µM | 0.3% of 340,000 active | Q8BHY3 | HEK293 TMEM16A/YFP-H148Q/I152L, iodide quench fluorescence; hits give low values;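 active = fluorescence-ratio B-score plate-corrected deviation score at least 3 library SD below zero, with starting fluorescence score within 5 deviations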;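 also: channel opened by trigger with iodide after compound preincubation; score built on the fluorescence ratio of max minus min over baseline; more negative score means more quench and so TMEM16A activation or potentiation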
Target sequence (Q8BHY3 whole entry, looked up): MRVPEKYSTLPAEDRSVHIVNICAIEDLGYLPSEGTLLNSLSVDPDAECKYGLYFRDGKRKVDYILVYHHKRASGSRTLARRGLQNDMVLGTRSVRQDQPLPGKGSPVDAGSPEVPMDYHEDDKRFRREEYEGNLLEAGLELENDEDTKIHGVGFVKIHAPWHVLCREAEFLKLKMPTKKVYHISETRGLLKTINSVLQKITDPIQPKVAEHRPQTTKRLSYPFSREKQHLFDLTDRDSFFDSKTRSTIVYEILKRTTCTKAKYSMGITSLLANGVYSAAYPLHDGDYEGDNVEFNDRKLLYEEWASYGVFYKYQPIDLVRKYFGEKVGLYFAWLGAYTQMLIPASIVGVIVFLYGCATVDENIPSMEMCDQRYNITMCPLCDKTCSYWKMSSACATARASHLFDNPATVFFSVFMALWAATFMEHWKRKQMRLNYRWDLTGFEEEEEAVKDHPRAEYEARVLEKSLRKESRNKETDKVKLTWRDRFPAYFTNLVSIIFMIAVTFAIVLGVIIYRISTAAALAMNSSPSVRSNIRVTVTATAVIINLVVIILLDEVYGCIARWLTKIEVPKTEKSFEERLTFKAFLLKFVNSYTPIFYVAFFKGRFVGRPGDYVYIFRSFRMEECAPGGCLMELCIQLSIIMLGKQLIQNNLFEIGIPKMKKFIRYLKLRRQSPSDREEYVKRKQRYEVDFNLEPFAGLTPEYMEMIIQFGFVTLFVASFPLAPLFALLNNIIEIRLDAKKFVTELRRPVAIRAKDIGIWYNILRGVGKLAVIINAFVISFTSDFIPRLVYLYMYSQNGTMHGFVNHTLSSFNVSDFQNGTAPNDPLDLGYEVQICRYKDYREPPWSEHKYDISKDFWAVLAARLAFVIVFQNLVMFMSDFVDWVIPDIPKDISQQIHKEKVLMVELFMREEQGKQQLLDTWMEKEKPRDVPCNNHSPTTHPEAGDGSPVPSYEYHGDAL
MC4R ag barr: agonists of human melanocortin 4 receptor (MC4R) beta-arrestin; U2OS MC4R beta-arrestin complementation, luminescence; percent of melanotan II response, DMSO zero; P32245; 0.98% of 360,000 active; activation, % at 8.9 µM;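 active = activation above a per-plate cutoff, the mean activation of sample wells on that plate plus 3 SD, cut at about 8% in these data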
MC4R antagonist: human MC4R antagonism in cAMP assay; inhibition, % at 6.5 µM; 0.48% of 360,000 active; MC4R-expressing cells, MTII-stimulated cAMP, LANCE TR-FRET; P32245;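 active = inhibition above its plate's cutoff, the mean of tested wells on that plate plus 3 SD, cut at about 29% in these data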
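Assay system: U2OS cells stably expressing human melanocortin 4 receptor (MC4R) / Dosing: 6.5 µM / Timing: compound 30 min, challenge 1 h, detection 1 h / Measured by: Eu-cAMP/anti-cAMP TR-FRET, emission 671 nm / Replicates: singlicate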
Beta apoptosis: blocks beta cell apoptosis; protection from apoptosis, % (concentration not given with the values); INS-1E cytokine-induced death, ATP luminescence, 48 h; percent of positive-control rescue, neutral wells zero; AID 435005; 0.8% of 300,000 active;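 active = Every replicate reaches about 75%, or at least half do and their mean reaches it too, limit read from the data; inconclusive = At least half of replicates reach the limit but their mean does not; inactive = Under half of replicates reach the limit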;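 also: higher means more ATP so stronger rescue from cytokine killing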
CSC inhib: cancer stem cell inhibition; AID 2717; 1.1% of 300,000 active; cancer stem cell-like cells viability, luminescence; inhibition, % at 7.5 µM; in the data active = inhibition above about 75%; inconclusive = no clear call, values can overlap the other calls; tested in HMLE shEcad cells
TMEM16A inh: blocks the mouse calcium-activated chloride channel TMEM16A; Q8BHY3; HEK293 TMEM16A/YFP iodide influx fluorescence, ionomycin; normalized B-score (activity score, 25-100; higher = stronger inhibition) at 10 µM; 1.2% of 310,000 active;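 active = ratio plate-corrected score three or more library SD toward inhibition, starting fluorescence score within five deviations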;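 also: score derived from kinetic fluorescence span divided by baseline fluorescence per well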
Of the large screens only hits and unclear results are named; the others gave an inactive call. Compounds with a hit are over-represented: about 3.8% of the library has one in this group of screens.

Cc1ccc(S(=O)(=O)N2CCC(C(=O)Nc3ncccc3O)CC2)cc1	none (no result: TMEM16A inh)
Nc1[nH]n2c(=O)cc(-c3ccccc3)nc2c1N=Nc1ccccc1	CSC inhib 92
CC1CCN(S(=O)(=O)c2cccc3cccnc23)CC1	none
O=c1c2ccccc2nc(COc2ccccc2)n1/N=C/c1cc([N+](=O)[O-])ccc1O	Beta apoptosis 79, CSC inhib 75, TMEM16A inh 100
FC(F)(F)c1ccc(/C=N/n2c(C3CCCCC3)n[nH]c2=S)cc1	none
CCOc1cc(CNc2ccc3c(c2)OCCO3)cc(Br)c1OC	CSC inhib 78
CCCNC(=O)C1(C)CCCN(C(=O)c2ccc3ccccc3c2)C1 (stereo unspecified)	none (no result: ANO1 activ, Beta apoptosis, CSC inhib, TMEM16A inh)
Cc1cc(-c2ccccc2)nc(N/N=C/c2ccccc2)n1	none
CC(C)=C(C#N)c1nc2ccccc2s1	none
CCc1nc(NCCC(C)C)c2nnn(Cc3ccccc3)c2n1	MC4R ag barr 8.9 (no result: Beta apoptosis)
COC(=O)[C@]1(Cc2ccccc2)N[C@H](CN(C)C(=O)Nc2ccc(Cl)cc2)[C@@H]2C(=O)N(Cc3ccccc3)C(=O)[C@@H]21	none (no result: CSC inhib, TMEM16A inh)
S=C(Nc1ccc(Cl)cc1)c1nc2ccccc2s1	MC4R ag barr 8.6 (no result: Beta apoptosis)
O=C(O)c1ccccc1C(=O)N1N=C(c2ccccc2)CC1c1ccccc1O (stereo unspecified)	none
CCCN(CC(=O)Nc1ccc(F)c(F)c1F)C(=O)CCc1nc2ccccc2c(=O)[nH]1	none
COc1ccc(S(=O)(=O)Nc2ccc(Cc3ccncc3)cc2)cc1OC	TMEM16A inh 25
C/C(=N\NC(=O)c1ccccc1OCc1ccc(F)cc1)c1ccccn1	Beta apoptosis 94 (no result: TMEM16A inh)
COc1cc(NC(=O)c2cc3ccccc3o2)ccc1NC(=O)c1ccco1	none
COc1cc(/C=C(/C#N)c2nc3ccccc3[nH]2)ccc1OCC(=O)Nc1ccccc1C	CSC inhib 83
O=C(Nc1nc(-c2cccs2)cs1)c1ccc(S(=O)(=O)N2CCCCC2)cc1	none
C[C@@H]1CN([C@H](C)CO)S(=O)(=O)c2ccc(C#Cc3ccccc3F)cc2O[C@@H]1CN(C)C(=O)Cc1ccccc1	none (no result: ANO1 activ, Beta apoptosis, CSC inhib, TMEM16A inh)
COc1ccc(C(=O)N2N=C(c3cccs3)CC2c2ccccc2O)cc1 (stereo unspecified)	MC4R ag barr 12 (no result: Beta apoptosis)
N#CC(C#N)=Cc1cccn1-c1ccc(S(N)(=O)=O)cc1	ANO1 activ -6.14
CC(C)=CCc1c(-c2ccc(O)cc2O)oc2c3c(cc(O)c2c1=O)OC(C)(C)C=C3	TMEM16A inh 25 (no result: ANO1 activ, MC4R ag barr, MC4R antagonist)
O=C(OCc1ccccc1F)c1cc(S(=O)(=O)N2CCCCC2)ccc1N1CCOCC1	none (no result: ANO1 activ, Beta apoptosis, CSC inhib, TMEM16A inh)
Cc1ccccc1NC(=O)c1cc[n+]([O-])cc1	none
O=C(NCCN1CCN(c2ccccc2F)CC1)C1CCCN(S(=O)(=O)c2cnc[nH]2)C1 (stereo unspecified)	ANO1 activ -18
CN(CC1COc2ccccc2O1)C(=O)CSc1ncccn1 (stereo unspecified)	none (no result: CSC inhib, TMEM16A inh)
Cc1cc(C)cc(NC(=O)COc2coc(CN3CCc4ccccc43)cc2=O)c1	MC4R ag barr 9.2
CN(C(=O)COC(=O)C(Cc1ccccc1)NC(=O)c1ccccc1)c1ccccc1 (stereo unspecified)	none
Cc1ccc(S(=O)(=O)N(C)C[C@H]2OCc3cn(nn3)CCCC(=O)N([C@H](C)CO)C[C@@H]2C)cc1	none (no result: ANO1 activ, Beta apoptosis, CSC inhib, TMEM16A inh)
CN(CC(=O)Nc1ccccc1Br)C(=O)CN1CCN(c2ccccc2Cl)CC1	none (no result: CSC inhib, TMEM16A inh)
CCCCC[n+]1ccn(C2=C([O-])c3ccccc3C(=O)/C2=N\S(=O)(=O)c2ccccc2)c1	Beta apoptosis 90
CC(C)(C)c1cc(CNC(=O)C2CCC(=O)N(Cc3ccccc3F)C2)[nH]n1 (stereo unspecified)	none (no result: ANO1 activ, Beta apoptosis, CSC inhib, TMEM16A inh)
COc1cc2sc3ccc(C#CC4(O)CCCCC4)cc3c(=O)c2cc1OC	none
Cc1cc(C)c(Nc2cc(S(=O)(=O)O)c(N)c3c2C(=O)c2ccccc2C3=O)c(C)c1	CSC inhib 94
Cc1cc(-c2ccccc2)nc(N/N=C/c2ccc(O)cc2O)n1	CSC inhib 96
O=C1S/C(=C\c2ccc(O)c([N+](=O)[O-])c2)C(=O)N1Cc1cccc([N+](=O)[O-])c1	TMEM16A inh 100
COc1ccc(C(CNC(=O)c2cccc(S(=O)(=O)N3CCCCC3)c2)N2CCCC2)cc1 (stereo unspecified)	none (no result: TMEM16A inh)
COCCNC(=O)NC1(C(F)(F)F)Oc2ccc(Cl)cc2O1 (stereo unspecified)	CSC inhib 75
COC(=O)Nc1ccc(S(=O)(=O)N2c3ccccc3CCC2C)cc1 (stereo unspecified)	CSC inhib 145
CN1CCN(C(c2ccc(Br)cc2)c2cc(Cl)c3cccnc3c2O)CC1 (stereo unspecified)	CSC inhib 110.9
Oc1cccc(/C=N/N(Cc2ccccc2)c2ccccc2)c1	CSC inhib 87
COc1ccc(-c2csc(NC(=O)c3ccccc3C(=O)O)n2)cc1	none
Cc1ccc(NC(=O)Cn2nc(C(=O)O)c3ccccc3c2=O)cc1S(=O)(=O)N1CCOCC1	none (no result: CSC inhib, TMEM16A inh)
N#C/C(=N/O)c1nc(-c2ccc(F)cc2)cs1	TMEM16A inh 100
CN(C)c1cc2c3ccccc3n(C)c2cc1N	none (no result: Beta apoptosis, CSC inhib, TMEM16A inh)
CC(Cc1ccc(O)c(O)c1)C(C)Cc1ccc(O)c(O)c1 (stereo unspecified)	TMEM16A inh 100 (no result: ANO1 activ, MC4R ag barr, MC4R antagonist)
O=C(O)COc1ccc(/C=C/c2nc(-c3ccccc3O)n[nH]2)cc1	none (no result: Beta apoptosis, CSC inhib)
COc1ccc(OC(=O)COc2ccccc2C)cc1	none
O=C(CSc1nnc(-c2ccccc2F)n1C1CC1)N1CCCC1	none (no result: ANO1 activ, Beta apoptosis, CSC inhib, TMEM16A inh)
COc1ccc(/C=C(/NC(=O)c2ccc(Br)o2)C(=O)Nc2cccc(C(=O)O)c2)cc1	none (no result: ANO1 activ, Beta apoptosis, CSC inhib, TMEM16A inh)
COc1ccc(-c2nc(CSCC(=O)NCc3ccco3)c(C)o2)cc1	TMEM16A inh 100
CC(=O)c1ccc(OC2(C)CCN(Cc3csc4ccccc34)C2)cc1 (stereo unspecified)	none (no result: ANO1 activ, Beta apoptosis, CSC inhib, TMEM16A inh)
O=c1ccc(-c2nc3ccccc3n2Cc2ccccc2Cl)c[nH]1	none (no result: Beta apoptosis)
CCN(CC)c1ccc(/C=N/OCC(=O)Nc2cccc(C)c2)cc1	TMEM16A inh 25
O=C(CN(c1ccc(Cl)cc1)S(=O)(=O)c1ccccc1)N1CCN(c2ccccc2)CC1	MC4R ag barr 9.1
CCc1cc(-c2n[nH]c(C)c2Oc2ccc(C(C)C)cc2)c(O)cc1O	CSC inhib 113
COc1ccc(C(C)(C)NC(=O)C2CCC(=O)N(CCCN3CCCC3=O)C2)cc1 (stereo unspecified)	none
COc1ccc(/C=C/c2nc3cc(-c4ccccc4)ccc3o2)cc1O	CSC inhib 102
CC(Sc1nc(N)cc(=O)[nH]1)C(=O)NC1CCCCC1 (stereo unspecified)	ANO1 activ -9.7
O=C(Nc1cnns1)Oc1ccccc1	none (no result: ANO1 activ, Beta apoptosis, CSC inhib, TMEM16A inh)
CCOc1ccc(OCCC(=O)N(CCC2=CCCCC2)c2c(N)n(Cc3ccccc3)c(=O)[nH]c2=O)cc1	none
Cn1c(-c2ccsc2)c(-c2cccs2)c2cc(Br)ccc21	CSC inhib 80 (no result: TMEM16A inh)
COc1ccc(/C=C/C(=O)OCC(=O)Nc2ccc(N3CCOCC3)cc2)cc1	none
